ChEMBL document CHEMBL1122702, “Radiohalogen-labeled imaging agents. 3. Compounds for measurement of brain blood flow by emission tomography” (J Med Chem, 1984)

Legend:
Type in all cases: ADME, organism-based
[1] = organism: Rattus norvegicus; assay: The uptake of the 131 I-labeled compound at 30 min was evaluated in rat blood as Percent of injected dose per gram in the organ; conditions: in vivo, 0.5 h
Procedure, shortened: (§1)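 Male Sprague-Dawley rats (200–300 g, free access to food and water), lightly ether-anesthetized and restrained, received a 0.2 mL saline tail-vein bolus of 10–20 μCi 131I-labeled compound. They were decapitated at the stated time, and organs were excised, weighed and gamma-counted. Percent injected dose was determined against a calibrated external standard made by serial dilution of the injectate. n = 1–4 rats.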

[2] = organism: Rattus norvegicus; assay: The uptake of the 131 I-labeled compound at 30 min was evaluated in rat brain as Percent of injected dose in the total organ; conditions: in vivo, 0.5 h; procedure, shortened: as §1
[3] = organism: Rattus norvegicus; assay: The uptake of the 131 I-labeled compound at 30 min was evaluated in rat brain as Percent of injected dose per gram in the organ; conditions: in vivo, 0.5 h; procedure, shortened: as §1
[4] = organism: Rattus norvegicus; assay: The uptake of the 131 I-labeled compound at 30 min was evaluated in rat heart as Percent of injected dose in the total organ; conditions: in vivo, 0.5 h; procedure, shortened: as §1
[5] = organism: Rattus norvegicus; assay: The uptake of the 131 I-labeled compound at 30 min was evaluated in rat heart as Percent of injected dose per gram in the organ; conditions: in vivo, 0.5 h; procedure, shortened: as §1
[6] = organism: Rattus norvegicus; assay: The uptake of the 131 I-labeled compound at 30 min was evaluated in rat kidney as Percent of injected dose in the total organ; conditions: in vivo, 0.5 h; procedure, shortened: as §1
[7] = organism: Rattus norvegicus; assay: The uptake of the 131 I-labeled compound at 30 min was evaluated in rat kidney as Percent of injected dose per gram in the organ; conditions: in vivo, 0.5 h; procedure, shortened: as §1
[8] = organism: Rattus norvegicus; assay: The uptake of the 131 I-labeled compound at 30 min was evaluated in rat liver as Percent of injected dose in the total organ; conditions: in vivo, 0.5 h; procedure, shortened: as §1
[9] = organism: Rattus norvegicus; assay: The uptake of the 131 I-labeled compound at 30 min was evaluated in rat liver as Percent of injected dose per gram in the organ; conditions: in vivo, 0.5 h; procedure, shortened: as §1
[10] = organism: Rattus norvegicus; assay: The uptake of the 131 I-labeled compound at 30 min was evaluated in rat lung as Percent of injected dose per gram in the organ; conditions: in vivo, 0.5 h; procedure, shortened: as §1
[11] = organism: Rattus norvegicus; assay: The uptake of the 131 I-labeled compound at 5 min was evaluated in rat blood as Percent of injected dose per gram in the organ; conditions: in vivo; procedure, shortened: as §1
[12] = organism: Rattus norvegicus; assay: The uptake of the 131 I-labeled compound at 5 min was evaluated in rat brain as Percent of injected dose in the total organ; conditions: in vivo; procedure, shortened: as §1
[13] = organism: Rattus norvegicus; assay: The uptake of the 131 I-labeled compound at 5 min was evaluated in rat brain as Percent of injected dose per gram in the organ; conditions: in vivo; procedure, shortened: as §1
[14] = organism: Rattus norvegicus; assay: The uptake of the 131 I-labeled compound at 5 min was evaluated in rat heart as Percent of injected dose in the total organ; conditions: in vivo; procedure, shortened: as §1
[15] = organism: Rattus norvegicus; assay: The uptake of the 131 I-labeled compound at 5 min was evaluated in rat kidney as Percent of injected dose in the total organ; conditions: in vivo; procedure, shortened: as §1
[16] = organism: Rattus norvegicus; assay: The uptake of the 131 I-labeled compound at 5 min was evaluated in rat kidney as Percent of injected dose per gram in the organ; conditions: in vivo; procedure, shortened: as §1
[17] = organism: Rattus norvegicus; assay: The uptake of the 131 I-labeled compound at 5 min was evaluated in rat liver as Percent of injected dose in the total organ; conditions: in vivo; procedure, shortened: as §1
[18] = organism: Rattus norvegicus; assay: The uptake of the 131 I-labeled compound at 5 min was evaluated in rat liver as Percent of injected dose per gram in the organ; conditions: in vivo; procedure, shortened: as §1
[19] = organism: Rattus norvegicus; assay: The uptake of the 131 I-labeled compound at 5 min was evaluated in rat lung as Percent of injected dose per gram in the organ; conditions: in vivo; procedure, shortened: as §1
[20] = organism: Rattus norvegicus; assay: Ratio of distribution of the [131I]-labeled compound at 30 min in rat brain over uptake in blood; conditions: 0.5 h
Procedure, shortened: (§2)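 Male Sprague-Dawley rats (200–300 g, fed ad libitum), ether-anesthetized, got a tail-vein bolus of 0.2 mL saline containing 10–20 μCi 131I compound and were decapitated at the stated time. Organs were weighed and gamma-counted against a serially diluted external standard. Organ/blood ratio was calculated from % dose per gram of organ. Animal numbers per time point were 1–4.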

[21] = organism: Rattus norvegicus; assay: Ratio of distribution of the [131I]-labeled compound at 30 min in rat heart over uptake in blood; conditions: other tissue, 0.5 h; procedure, shortened: as §2
[22] = organism: Rattus norvegicus; assay: Ratio of distribution of the [131I]-labeled compound at 30 min in rat kidney over uptake in blood; conditions: other tissue, 0.5 h; procedure, shortened: as §2
[23] = organism: Rattus norvegicus; assay: Ratio of distribution of the [131I]-labeled compound at 30 min in rat liver over uptake in blood; conditions: other tissue, 0.5 h; procedure, shortened: as §2
[24] = organism: Rattus norvegicus; assay: Ratio of distribution of the [131I]-labeled compound at 30 min in rat lung over uptake in blood; conditions: other tissue, 0.5 h; procedure, shortened: as §2
[25] = organism: Rattus norvegicus; assay: Ratio of distribution of the [131I]-labeled compound at 5 min in rat brain over uptake in blood; procedure, shortened: as §2
[26] = organism: Rattus norvegicus; assay: Ratio of distribution of the [131I]-labeled compound at 5 min in rat heart over uptake in blood; conditions: other tissue; procedure, shortened: as §2
[27] = organism: Rattus norvegicus; assay: Ratio of distribution of the [131I]-labeled compound at 5 min in rat kidney over uptake in blood; conditions: other tissue; procedure, shortened: as §2
[28] = organism: Rattus norvegicus; assay: Ratio of distribution of the [131I]-labeled compound at 5 min in rat liver over uptake in blood; conditions: other tissue; procedure, shortened: as §2
[29] = organism: Rattus norvegicus; assay: Ratio of distribution of the [131I]-labeled compound at 5 min in rat lung over uptake in blood; conditions: other tissue; procedure, shortened: as §2
[30] = organism: Rattus norvegicus; assay: The uptake of the 131 I-labeled compound at 5 min was evaluated in rat heart as Percent of injected dose per gram in the organ; conditions: in vivo; procedure, shortened: as §1
[31] = organism: Rattus norvegicus; assay: The distribution of the 131 I-labeled compound at 30 min was evaluated in rat brain as Percent of injected dose per gram in the organ; conditions: in vivo, 0.5 h; procedure, shortened: as §1
[32] = organism: Rattus norvegicus; assay: The distribution of the 131 I-labeled compound at 30 min was evaluated in rat heart as Percent of injected dose in the total organ; conditions: in vivo, 0.5 h; procedure, shortened: as §1
[33] = organism: Rattus norvegicus; assay: The distribution of the 131 I-labeled compound at 30 min was evaluated in rat heart as Percent of injected dose per gram in the organ; conditions: in vivo, 0.5 h; procedure, shortened: as §1
[34] = organism: Rattus norvegicus; assay: The distribution of the 131 I-labeled compound at 30 min was evaluated in rat kidney as Percent of injected dose in the total organ; conditions: in vivo, 0.5 h; procedure, shortened: as §1
[35] = organism: Rattus norvegicus; assay: The distribution of the 131 I-labeled compound at 30 min was evaluated in rat kidney as Percent of injected dose per gram in the organ; conditions: in vivo, 0.5 h; procedure, shortened: as §1
[36] = organism: Rattus norvegicus; assay: The distribution of the 131 I-labeled compound at 30 min was evaluated in rat liver as Percent of injected dose in the total organ; conditions: in vivo, 0.5 h; procedure, shortened: as §1
[37] = organism: Rattus norvegicus; assay: The distribution of the 131 I-labeled compound at 30 min was evaluated in rat liver as Percent of injected dose per gram in the organ; conditions: in vivo, 0.5 h; procedure, shortened: as §1
[38] = organism: Rattus norvegicus; assay: The distribution of the 131 I-labeled compound at 30 min was evaluated in rat lung as Percent of injected dose per gram in the organ; conditions: in vivo, 0.5 h; procedure, shortened: as §1
[39] = organism: Rattus norvegicus; assay: The distribution of the 131 I-labeled compound at 5 min was evaluated in rat brain as Percent of injected dose in the total organ; conditions: in vivo; procedure, shortened: as §1
[40] = organism: Rattus norvegicus; assay: The distribution of the 131 I-labeled compound at 5 min was evaluated in rat brain as Percent of injected dose per gram in the organ; conditions: in vivo; procedure, shortened: as §1
[41] = organism: Rattus norvegicus; assay: The distribution of the 131 I-labeled compound at 5 min was evaluated in rat heart as Percent of injected dose in the total organ; conditions: in vivo; procedure, shortened: as §1
[42] = organism: Rattus norvegicus; assay: The distribution of the 131 I-labeled compound at 5 min was evaluated in rat heart as Percent of injected dose per gram in the organ; conditions: in vivo; procedure, shortened: as §1
[43] = organism: Rattus norvegicus; assay: The distribution of the 131 I-labeled compound at 5 min was evaluated in rat kidney as Percent of injected dose in the total organ; conditions: in vivo; procedure, shortened: as §1
[44] = organism: Rattus norvegicus; assay: The distribution of the 131 I-labeled compound at 5 min was evaluated in rat kidney as Percent of injected dose per gram in the organ; conditions: in vivo; procedure, shortened: as §1
[45] = organism: Rattus norvegicus; assay: The distribution of the 131 I-labeled compound at 5 min was evaluated in rat liver as Percent of injected dose in the total organ; conditions: in vivo; procedure, shortened: as §1
[46] = organism: Rattus norvegicus; assay: The distribution of the 131 I-labeled compound at 5 min was evaluated in rat liver as Percent of injected dose per gram in the organ; conditions: in vivo; procedure, shortened: as §1
[47] = organism: Rattus norvegicus; assay: The distribution of the 131 I-labeled compound at 5 min was evaluated in rat lung as Percent of injected dose per gram in the organ; conditions: in vivo; procedure, shortened: as §1
[48] = organism: Rattus norvegicus; assay: The distribution of the 131 I-labeled compound at 30 min was evaluated in rat blood as Percent of injected dose per gram in the organ; conditions: in vivo, 0.5 h; procedure, shortened: as §1
[49] = organism: Rattus norvegicus; assay: The distribution of the 131 I-labeled compound at 5 min was evaluated in rat blood as Percent of injected dose per gram in the organ; conditions: in vivo; procedure, shortened: as §1
[50] = organism: Rattus norvegicus; assay: The distribution of the 131 I-labeled compound at 30 min was evaluated in rat brain as Percent of injected dose in the total organ; conditions: in vivo, 0.5 h; procedure, shortened: as §1

| SMILES | Ratio [20] | Ratio [21] | Ratio [22] | Ratio [23] | Ratio [24] | Ratio [25] | Ratio [26] | Ratio [27] | Ratio [28] | Ratio [29] | Dose [31] [%] | Dose [32] [%] | Dose [33] [%] | Dose [34] [%] | Dose [35] [%] | Dose [36] [%] | Dose [37] [%] | Dose [38] [%] | Dose [39] [%] | Dose [40] [%] | further results |
| --- | --- | --- | --- | --- | --- | --- | --- | --- | --- | --- | --- | --- | --- | --- | --- | --- | --- | --- | --- | --- | --- |
| CCCCCCCCCCCCNC(C)Cc1cc(OC)c(I)cc1OC (stereo not given) | 0.14 | 1.2 | 1.4 | 3.3 | 8.1 | 0.1 | 1.2 | 1.2 | 2.5 | 13 | – | – | – | – | – | – | – | – | – | – | Dose [1]: 0.16%; Dose [2]: 0.046%; Dose [3]: 0.022%; Dose [4]: 0.27%; Dose [5]: 0.19%; Dose [6]: 0.69%; Dose [7]: 0.22%; Dose [8]: 7.9%; Dose [9]: 0.53%; Dose [10]: 1.3%; Dose [11]: 0.48%; Dose [12]: 0.084%; Dose [13]: 0.047%; Dose [14]: 1%; Dose [15]: 1.8%; Dose [16]: 0.58%; Dose [17]: 17%; Dose [18]: 1.2%; Dose [19]: 6.1%; Dose [30]: 0.6% |
| COc1cc(CC(C)NCC#N)c(OC)cc1I (stereo not given) | 2.4 | 3 | 9.2 | 9.2 | 15 | 3 | 4.7 | 15 | 4.8 | 24 | 0.31 | 0.3 | 0.39 | 2.2 | 1.2 | 9.5 | 1.2 | 1.9 | 0.61 | 0.3 | Dose [41]: 0.69%; Dose [42]: 0.52%; Dose [43]: 4.8%; Dose [44]: 1.5%; Dose [45]: 8.4%; Dose [46]: 0.53%; Dose [47]: 2.6%; Dose [48]: 0.13%; Dose [49]: 0.11%; Dose [50]: 0.61% |
| COc1cc(CC(C)NCC2CC2)c(OC)cc1I (stereo not given) | 2.1 | 3.3 | 8.6 | 11 | 26 | 2.8 | 7.6 | 9.2 | 4.5 | 65 | 0.19 | 0.23 | 0.3 | 1.7 | 0.77 | 8.9 | 0.97 | 2.4 | 0.62 | 0.33 | Dose [41]: 0.71%; Dose [42]: 0.91%; Dose [43]: 2%; Dose [44]: 1.1%; Dose [45]: 3.9%; Dose [46]: 0.55%; Dose [47]: 7.8%; Dose [48]: 0.09%; Dose [49]: 0.12%; Dose [50]: 0.35% |
